Measurements reported in ChEMBL document CHEMBL5126597, “Indazole MRL-871 interacts with PPARγ via a binding mode that induces partial agonism” (Bioorg Med Chem, 2022).
pKd: −log10 of the molar value. Activity calls are given as the source filed them. The calls are words filed in the database; no cut-off is given here.

Experiments:
[1] = target: T1, Peroxisome proliferator-activated receptor gamma (Homo sapiens) (UniProt P37231); assay: Stabilization of PPARgamma LBD (unknown origin) assessed as change in melting temperature by differential scanning fluorimetry
T1 sequence (whole entry): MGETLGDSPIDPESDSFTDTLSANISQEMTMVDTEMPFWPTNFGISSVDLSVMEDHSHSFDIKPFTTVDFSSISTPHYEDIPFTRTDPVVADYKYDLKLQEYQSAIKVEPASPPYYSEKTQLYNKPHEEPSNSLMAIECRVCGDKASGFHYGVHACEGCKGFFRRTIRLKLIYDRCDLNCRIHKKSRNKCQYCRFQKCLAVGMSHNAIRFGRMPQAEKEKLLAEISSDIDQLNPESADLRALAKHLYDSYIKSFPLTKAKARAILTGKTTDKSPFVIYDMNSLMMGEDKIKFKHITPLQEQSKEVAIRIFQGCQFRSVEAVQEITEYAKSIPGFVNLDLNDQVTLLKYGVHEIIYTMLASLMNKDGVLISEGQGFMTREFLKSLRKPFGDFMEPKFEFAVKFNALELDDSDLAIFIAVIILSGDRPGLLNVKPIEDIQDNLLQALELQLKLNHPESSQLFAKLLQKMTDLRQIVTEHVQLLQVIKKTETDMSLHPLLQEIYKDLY

[2] = target: T1, Peroxisome proliferator-activated receptor gamma (Homo sapiens); assay: Stabilization of PPARgamma LBD (unknown origin) assessed as melting temperature at 14 uM by differential scanning fluorimetry
Outline: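 Differential scanning fluorimetry of PPARγ LBD (3.5 µM) with or without ligand at 14 µM (four equivalents) to obtain melting temperature. n ≥ 3, mean ± s.d.; with vs without compound compared by unpaired t-test.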

[3] = Stabilization of PPARgamma LBD (unknown origin)/FITC-labeled PGC-1alpha (unknown origin) protein-protein interaction assessed as dissociation constant by fluorescence anisotropy assay; set-up: species or system Homo sapiens
Outline: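 Fluorescence anisotropy coactivator interaction assay: PPARγ LBD titrated to fluorophore-labelled PGC-1α peptide (10 nM) with DMSO or ligand at 10 µM. n = 3; representative data shown as mean ± s.d.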

[4] = target: T1, Peroxisome proliferator-activated receptor gamma (Homo sapiens); assay: Binding affinity to PPARgamma LBD (unknown origin) assessed as increase in thermal stability by differential scanning fluorimetry; conditions: filed as partial agonist
[5] = target: T1, Peroxisome proliferator-activated receptor gamma (Homo sapiens); assay: Stabilization of PPARgamma LBD (unknown origin) assessed as change in melting temperature in presence of GW9662 by differential scanning fluorimetry
[6] = target: T1, Peroxisome proliferator-activated receptor gamma (Homo sapiens); assay: Stabilization of PPARgamma LBD (unknown origin) assessed as change in melting temperature in presence of SR16832 by differential scanning fluorimetry

ΔTm [1] | Tm [2] | pKd [3] | Activity [4] | ΔTm [5] | ΔTm [6] | Compound
3.9 °C | – | – | – | – | – | O=C(Nc1ccccc1)c1cc([N+](=O)[O-])ccc1Cl
– | 50.2 °C | 6.15 | Active | 1.1 °C | -0.6 °C | O=C(O)c1ccc(-c2nn(C(=O)c3c(Cl)cccc3C(F)(F)F)c3ccccc23)cc1
4.4 °C | – | – | – | – | – | COc1ccc2nccc(NC(=O)c3cc([N+](=O)[O-])ccc3Cl)c2c1
– | – | 6.43 | – | 0 °C | -0.1 °C | CN(CCOc1ccc(CC2SC(=O)NC2=O)cc1)c1ccccn1 (stereo not given) [ROSIGLITAZONE]
